# High-throughput results as filed in PubChem.
# NR2E3 ag-1: agonists of human NR2E3 nuclear receptor. AID 602229. inhibition of corepressor binding, % at 3.98 µM. 0.35% of 360,000 active. Q9Y5X4. CHO-S Gal4-NCOR/VP16-NR2E3 two-hybrid, luciferase;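 active = inhibition above the mean of all tested compounds plus 3 SD, cut at about 70% in these data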;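 also: higher means lower luciferase signal from less NR2E3 corepressor binding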
# Target sequence (Q9Y5X4 whole entry, looked up, the tested form may be a part): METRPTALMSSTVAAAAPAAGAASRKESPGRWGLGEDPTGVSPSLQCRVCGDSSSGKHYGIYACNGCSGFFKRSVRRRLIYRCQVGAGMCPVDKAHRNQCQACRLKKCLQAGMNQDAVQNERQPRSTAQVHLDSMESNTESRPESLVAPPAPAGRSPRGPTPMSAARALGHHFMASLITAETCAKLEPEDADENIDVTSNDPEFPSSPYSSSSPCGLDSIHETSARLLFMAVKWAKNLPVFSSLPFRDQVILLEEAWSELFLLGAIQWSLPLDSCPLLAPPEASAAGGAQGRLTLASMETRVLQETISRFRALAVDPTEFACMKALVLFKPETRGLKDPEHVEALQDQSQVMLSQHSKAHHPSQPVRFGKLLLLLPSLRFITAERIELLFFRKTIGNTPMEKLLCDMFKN
# SMARCA2 activ: increases SMARCA2 function in MMTV reporter cells; MG213 cells, MMTV-luciferase reporter, dexamethasone, overnight; activation, % at 9.1 µM; 1% of 370,000 active; AID 652017; in the data active = activation above about 7.8%
# GalR3 antag: blocks the human galanin receptor 3 | O60755 | HEK293 GalR3-CNG cAMP membrane potential fluorescence; galR3 body fused to GalR1 C-terminus | inhibition, % at 3 µM | 0.44% of 360,000 active;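 active = inhibition above the screen-wide average plus 3 SD, cut at about 13% in these data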;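 also: forskolin and galanin both at EC90 stimulate the cells; cAMP rise reported by CNG channel membrane potential dye signal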
# COUP-TFII inh: inhibitors of human COUP-TFII (NR2F2); 0.7% of 370,000 active; HEK293T NGFI-A luciferase reporter, luminescence; inhibition, % at 8.6 µM; P24468;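 active = inhibition above a per-plate cutoff, mean inhibition of test wells between control levels plus 3 SD, cut at about 38% in these data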;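 also: cells cotransfected with COUP-TFII expression vector driving the NGFI-A reporter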
# NR2E3 ag-2: NR2E3 (human) agonism. AID 2300. GST-NR2E3/biotin-RetCOR TR-FRET, 1536-well. Q9Y5X4. inhibition of corepressor binding, % at 4.78 µM. 0.12% of 320,000 active;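 active = percent inhibition above the cutoff of mean plus 3 SD of all tested compounds, set per screening campaign, cut at about 20% in these data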
#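 Format: 1536-well format; test system: GST-NR2E3 and biotin-RetCOR proteins; read-out basis: percent inhibition of TR-FRET ratio; timing: 5 h incubation at 4 °C; detection: time-resolved FRET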
# Gal4-VP16 ctr: counter-screen for COUP-TFII antagonists: inhibitors of VP16; shares compounds with COUP-TFII inh; HEK293 Gal4-VP16 luciferase reporter, luminescence; inhibition, % at 8.5 µM; 25% of 2,500 active; in the data active = inhibition above about 13%
# COUP-TFII conf: COUP-TFII (NR2F2) inhibition, confirmation assay; 45% of 2,500 active; inhibition, % at 8.5 µM; shares compounds with COUP-TFII inh; HEK293 NGFI-A luciferase reporter, luminescence;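 active = mean inhibition over three repeats above a set limit taken from the earlier primary screen, cut at about 38% in these data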
# A number is an active result; - = inactive; . = no result shown. This is a sample that favours compounds with a hit; in the whole collection about 2.2% have one here.
SMILES,NR2E3 ag-1,SMARCA2 activ,GalR3 antag,COUP-TFII inh,NR2E3 ag-2,Gal4-VP16 ctr,COUP-TFII conf
CC(=O)Nc1ccc(NC(=O)c2cc([N+](=O)[O-])cc([N+](=O)[O-])c2)cc1,-,-,-,-,-,.,.
CC[n+]1ccc(/C=C/c2c[nH]c3ccccc23)cc1,-,-,-,51,-,-,-
O=C(O)CCSc1nnc(-c2cccnc2)n1-c1ccccc1,-,.,.,.,-,.,.
CCOC(=O)C1CCN(c2cc(C)nc3ccc(OC)cc23)CC1,-,-,-,42,-,-,-
Clc1ccccc1C1=Nn2c(nnc2-c2ccncc2)SC1,-,-,-,40,-,-,-
O=C(c1ccc(Br)o1)N1CCc2ccccc21,.,.,.,.,-,.,.
C[C@H](O)[C@@H]1CN2CCc3ccc(N4CCOCC4)cc3[C@@H]2C[C@@H]1N(C)C(=S)NCCc1ccccc1,.,-,.,-,.,.,.
COc1ccc(CNC(=O)c2sc(=O)n(Cc3ccc(S(=O)(=O)N(C)C)cc3)c2C)cc1,-,-,-,45,.,-,-
CN(C)CCCNc1ccc(-c2cc(Nc3cccc(Cl)c3)ncn2)cn1,-,-,-,-,-,.,.
CSc1ccc(CN(C)C(=O)c2cc(S(=O)(=O)NCc3ccccc3)ccc2C)cc1,-,-,-,53.3,-,-,-
C=CCN(CC=C)S(=O)(=O)c1ccc(C(=O)Nc2nnc(COC)o2)cc1,-,-,-,-,-,.,.
O=C1CC(c2ccc3c(c2)OCO3)Sc2nc3ccccc3n21 (stereo not drawn),-,-,-,42,-,-,-
COc1ccccc1OCc1ccc(C(=O)Nc2ccncc2)o1,-,-,-,38.9,-,-,-
COc1cc(CCC(=O)Nc2ccc(C)c(S(=O)(=O)N3CCCCCC3)c2)cc(OC)c1OC,-,-,-,53.6,-,-,-
C/C(=C\CNc1ncnc2nc[nH]c12)CO,-,-,-,-,-,.,.
CCc1nnc(NC(=O)c2nc(S(=O)(=O)Cc3ccccc3)ncc2Cl)s1,-,-,-,-,-,.,.
Cc1ccc(-c2nn3c(C)nnc3s2)cc1NC(=O)c1ccc(-c2ccc(Cl)cc2Cl)o1,-,-,-,-,-,.,.
Nc1ccc(Br)cc1C(=O)O,-,-,-,45,-,54,-
C=CC(=O)N1C/C(=C/c2ccccc2)C(=O)/C(=C\c2ccccc2)C1,-,-,-,98.1,.,71.3,101.1
Cc1ccccc1Cn1cc(CN2[C@@H](CC(C)C)COc3cc(Br)ccc3S2(=O)=O)nn1,.,-,.,-,.,.,.
COc1ccc(C(=O)N2CCC(Oc3cccnc3)CC2)c(OC)c1,.,-,.,-,.,.,.
Cc1cc(-c2sccc2Br)nc(-n2cccc2)n1,-,-,-,-,.,.,.
O=C(CCC1CCCN(C(=O)C2CCCC2)C1)NCc1ccc(F)c(F)c1 (stereo not drawn),-,-,-,-,-,.,.
O=C(CN1CCCN(Cc2ccc(F)cc2Cl)C1=O)NC1CCCCCCC1,-,-,-,-,-,.,.
COc1ccc2c(c1)C(CC(C)=O)N(c1ccc(-c3cccs3)cc1)C(c1ccsc1)=C2 (stereo not drawn),-,-,-,47,.,-,-
SMILES,NR2E3 ag-1,SMARCA2 activ,GalR3 antag,COUP-TFII inh,NR2E3 ag-2,Gal4-VP16 ctr,COUP-TFII conf
Cc1cc(C)nc(Nc2cccc(Cl)c2)n1,-,-,-,-,.,.,.
O=C(/C=C/c1ccc(F)cc1)Nc1ccc(S(=O)(=O)Nc2ncccn2)cc1,-,-,-,-,-,.,.
c1ccc(CCSc2nnc(-c3cccnc3)n2Cc2ccccc2)cc1,.,-,.,-,.,.,.
NCCCNc1nc(N)c([N+](=O)[O-])c(NC2CCCCC2)n1,-,-,-,41,-,-,-
CCCCOc1ccc(Br)cc1CSC(=N)N,-,-,23,76,.,-,44
OC(c1cc(C(F)(F)F)nc2c(C(F)(F)F)cccc12)C1CCCCN1 (stereo not drawn),-,-,-,-,-,.,.
Cc1ccc(-c2csc(N3CCN(CCCn4c(-c5ccncc5)nc5ccccc54)CC3)n2)cc1,-,-,-,53,-,-,-
Cc1cc(C)cc(C(=O)OCCN2CCN(C3CN(Cc4cn(Cc5ccccc5F)nn4)S(=O)(=O)C3)CC2)c1 (stereo not drawn),.,-,.,48.5,.,-,-
Cc1ccsc1/C=N/NC(=O)c1ccncc1,-,-,-,-,-,.,.
Cc1ccc(-c2ccnc(-c3ccc(O)cc3)n2)cc1,-,-,-,-,-,.,.
C(C#CCCCCCCCCC[n+]1ccccc1)#CCCCCCCCCC[n+]1ccccc1,-,-,.,65,-,16,-
COc1cccc2c(NCc3ccccc3)nc(-n3c(N)nc4ccccc43)nc12,.,.,.,100,.,49,-
CCC(C)NC(=O)c1ccc2nc(Cc3ccc(OC)cc3)oc2c1 (stereo not drawn),-,-,-,-,-,.,.
CS(=O)(=O)N(CC(=O)NCCSc1ccccc1)c1ccc2c(c1)OCO2,-,-,-,38,-,-,-
N#CCSc1nnc(-c2sc3ccccc3c2Cl)o1,-,-,-,53,-,-,44
CCCc1c(-c2ccc(OC)cc2)ncn1CCc1ccccc1OC,.,-,-,47,.,-,-
O=C(Nc1ccc(NC(=O)c2ccc([N+](=O)[O-])o2)cc1Cl)c1ccco1,-,-,-,-,-,.,.
COc1cccc2c1C(=O)C=C(C)C2=O,-,-,-,-,-,.,.
O=C(CNc1cccc(S(=O)(=O)N2CCCCC2)c1)Nc1ccc(C(F)(F)F)cc1,-,-,-,37.5,.,-,-
Cc1ccc(-n2c(SCC(=O)N/N=C/C=C\c3ccco3)nnc2-c2ccccc2)cc1,.,-,.,-,.,.,.
Cc1c(NC(=O)C2CCCN(S(=O)(=O)c3c(C(C)C)cc(C(C)C)cc3C(C)C)C2)c(=O)n(-c2ccccc2)n1C (stereo not drawn),.,-,.,-,.,.,.
O=C(Nc1ccc(F)cc1)OCCN1C(=O)CCC12CCC(c1ccc(Cl)cc1)CC2 (stereo not drawn),.,-,.,-,.,.,.
O=C(CNc1cccc(F)c1)Nc1cccc(S(=O)(=O)N2CCCCC2)c1,-,-,-,-,.,.,.
Cc1ccc(S(=O)(=O)Oc2ccccc2/C=N/O)cc1,-,-,-,-,-,.,.
Cc1ccc(NCC(=O)Nc2cccc(F)c2)cc1S(=O)(=O)N1CCCCCC1,-,-,-,46.3,-,-,-
CS(=O)(=O)N(CCc1ccccc1)CC(=O)N1CCN(Cc2ccc3c(c2)OCO3)CC1,-,-,-,-,-,.,.
